Results on 17 compounds are retold here after publication PMC10975593 (ACS Omega, 2024).

The test system of one experiment is Escherichia coli. The experiment in a line: Disc diffusion antimicrobial test. The class given is cell-based. Particulars: 24 h; for zone of inhibition at 100 µg/mL: Escherichia coli, read-out: zone of inhibition (diameter of inhibition). Put shortly: (§1)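 Disc diffusion on nutrient agar, test compound at 100 μg/mL with DMSO as solvent. Plates incubated at 37 °C for 24 h after inoculation, then zone of inhibition measured and compared with standards. Controls were DMSO, amoxicillin, ciprofloxacin and tetracycline.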

In the next experiment the target is PI3Kγ enzyme (Homo sapiens, UniProt P48736). Briefly: Adapta universal kinase assay, anti-PI3Kγ activity. The experiment is classed as biochemical. The method in brief: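 Adapta ADP-detection TR-FRET immunoassay with test compound at 100 μM. The kinase reaction runs 60 min. It is then stopped by a detection solution of EDTA, europium-labelled anti-ADP antibody and Alexa Fluor 647-labelled ADP tracer. ADP formed displaces the tracer and lowers the TR-FRET signal. ADP formation is calculated from the emission ratio.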
Sequence of PI3Kγ enzyme (P48736 whole entry): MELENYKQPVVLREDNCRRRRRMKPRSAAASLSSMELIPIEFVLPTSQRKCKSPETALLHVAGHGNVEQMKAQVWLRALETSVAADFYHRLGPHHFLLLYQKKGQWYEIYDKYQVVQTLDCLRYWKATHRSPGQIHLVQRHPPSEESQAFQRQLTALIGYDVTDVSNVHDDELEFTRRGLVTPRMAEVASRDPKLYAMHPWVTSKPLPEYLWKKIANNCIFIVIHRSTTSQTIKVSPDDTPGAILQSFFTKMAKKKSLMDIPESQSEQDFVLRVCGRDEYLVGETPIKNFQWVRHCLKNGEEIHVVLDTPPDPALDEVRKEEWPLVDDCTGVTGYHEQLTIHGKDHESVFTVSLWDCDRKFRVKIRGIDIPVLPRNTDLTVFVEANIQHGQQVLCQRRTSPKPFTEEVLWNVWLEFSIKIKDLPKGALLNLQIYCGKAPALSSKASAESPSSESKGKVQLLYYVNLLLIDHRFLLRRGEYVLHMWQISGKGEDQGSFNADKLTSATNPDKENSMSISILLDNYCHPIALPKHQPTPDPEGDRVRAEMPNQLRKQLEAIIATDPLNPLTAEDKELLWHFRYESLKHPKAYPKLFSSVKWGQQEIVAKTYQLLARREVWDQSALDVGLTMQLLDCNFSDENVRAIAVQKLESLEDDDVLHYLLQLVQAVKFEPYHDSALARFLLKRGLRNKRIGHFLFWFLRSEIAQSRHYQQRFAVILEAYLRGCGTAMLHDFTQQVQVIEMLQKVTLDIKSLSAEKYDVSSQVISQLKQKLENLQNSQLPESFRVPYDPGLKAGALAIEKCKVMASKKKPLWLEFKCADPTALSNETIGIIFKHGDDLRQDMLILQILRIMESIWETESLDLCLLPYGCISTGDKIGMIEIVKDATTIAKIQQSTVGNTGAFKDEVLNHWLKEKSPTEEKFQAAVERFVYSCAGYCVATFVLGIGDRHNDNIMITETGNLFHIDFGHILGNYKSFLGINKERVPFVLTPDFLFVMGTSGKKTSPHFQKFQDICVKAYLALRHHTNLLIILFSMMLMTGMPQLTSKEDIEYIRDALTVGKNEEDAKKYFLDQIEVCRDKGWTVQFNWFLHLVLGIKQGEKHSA

The next experiment deals with Fibro cell line. The experiment in a line: % inhibition on normal cell line. The experiment is classed as cell-based. Particulars: for inhibition at 10 µM: read-out: %inhibition at 10 μM; for inhibition at 100 µM: read-out: %inhibition at 100 μM.
The next experiment has as its system Staphylococcus aureus. Briefly: Disc diffusion antimicrobial test. The class given is cell-based. Particulars: 24 h; for zone of inhibition at 100 µg/mL: Staphylococcus aureus, read-out: zone of inhibition (diameter of inhibition). The method in brief: as §1
Experiment [1] deals with A549 cancer cell line. The experiment in a line: MTT assay. The experiment is classed as cell-based. Particulars: for inhibition at 100 µM / IC50: Homo sapiens, A549, 72 h; for inhibition at 100 µM: read-out: experimental % of inhibition on A549 cancer cell line. Put shortly:
(§2)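 A549 in DMEM and MCF-7 in RPMI, each with 10% heat-inactivated FBS, 1% penicillin/streptomycin and 2 mmol/L glutamine at 37 °C, 5% CO2. Seeded at 2000 (A549) or 10,000 (MCF-7) cells/well and attached 24 h. Then 72 h with test compound at varying concentrations. MTT (5 mg/mL stock) added for 4 h at 37 °C, formazan dissolved in DMSO, absorbance read at 450/540 nm. Triplicates in three separate experiments.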

The test system of experiment [2] is A549 cancer cell line. Particulars: cited from earlier work.
A further experiment has as its system MCF-7 cancer cell line. Briefly: MTT assay. The experiment is classed as cell-based. The method in brief: as §2
The mark [3] stands for this setting: read-out: % of inhibition (mean) against PI3Kγ enzyme.
[4] abbreviates: read-out: % of inhibition against PI3Kγ enzyme, point 1.
Setting [5] is: read-out: % of inhibition against PI3Kγ enzyme, point 2.

Where two headings read alike, the source gives them in different places.

Take `O=C(CN1CCN(c2cccc(O)c2)CC1)Nc1nc2ccccc2s1` [OMS10, N-(1,3-benzothiazol-2-yl)-2-[4-(3-hydroxyphenyl)piperazin-1-yl]acetamide]: the zone of inhibition (usually the size of the clear area around the sample on an inoculated plate) at 100 µg/mL was 0 mm in the experiment on Escherichia coli and 11 mm in the experiment on Staphylococcus aureus. In addition, the inhibition (in general, the relative decrease from the control value, in per cent) at 100 µM at PI3Kγ enzyme (setting [3]) came out at 2%; on PI3Kγ enzyme (setting [4]), 3%; on PI3Kγ enzyme (setting [5]) it was 0%; in the experiment with Fibro cell line, 44.1%; with A549 cancer cell line [1] it was 38.1%. Besides, the inhibition at 10 µM in the experiment on Fibro cell line is 15.9%.

With `O=C(CN1CCN(CC(=O)Nc2nc3ccccc3s2)CC1)Nc1nc2ccccc2s1` [OMS16, 2,2′-(piperazine-1,4-diyl)bis(N-(benzo[d]thiazol-2-yl)acetamide)], the zone of inhibition at 100 µg/mL in the experiment with Escherichia coli and with Staphylococcus aureus was 0 mm in each case. For the same compound, the inhibition at 100 µM on PI3Kγ enzyme (setting [3]) came to 1%; at PI3Kγ enzyme (setting [4]), 2%; at PI3Kγ enzyme (setting [5]), 0%; in the experiment on Fibro cell line, 70.1%; with A549 cancer cell line [1], 56.6%. For the same compound, in the experiment with Fibro cell line, the inhibition at 10 µM amounted to 53.8%.

As to `CN(C)C1CCN(C(=O)c2ccc(NC(=O)Nc3ccc(-c4nc(N5CCOCC5)nc(N5CCOCC5)n4)cc3)cc2)CC1` [Gedatolisib, reference compound], the IC50 – broadly, the point on the concentration scale where inhibition reaches its midpoint – with A549 cancer cell line [2] (read-out: reported IC50) was 9.05 µM; in the experiment on MCF-7 cancer cell line (Homo sapiens, MCF7, 72 h), 13.1 µM; in the experiment with A549 cancer cell line [1] it was 16.5 µM.

Take `O=C(CNc1ccc(I)cc1)Nc1nc2ccccc2s1` [OMS4, N-(1,3-benzothiazol-2-yl)-2-(4-iodoanilino)acetamide]: the figures for the zone of inhibition at 100 µg/mL with Escherichia coli and with Staphylococcus aureus were 0 mm and 10 mm, respectively. In addition, the inhibition at 100 µM is 0% on PI3Kγ enzyme (setting [3]); 0% at PI3Kγ enzyme (setting [4]); 0% on PI3Kγ enzyme (setting [5]); 27.6% in the experiment on Fibro cell line; -2.32% in the experiment on A549 cancer cell line [1]. The inhibition at 10 µM in the experiment on Fibro cell line stood at 1.32%.

As for `O=C(CNC1CCCCC1)Nc1nc2ccccc2s1` [OMS1, N-(1,3-benzothiazol-2-yl)-2-(cyclohexylamino)acetamide], the values for the zone of inhibition at 100 µg/mL in the experiment on Escherichia coli and with Staphylococcus aureus were 0 mm and 22 mm, respectively. Besides, the inhibition at 100 µM came to 47% on PI3Kγ enzyme (setting [3]); 54% on PI3Kγ enzyme (setting [4]); 40% at PI3Kγ enzyme (setting [5]); 13% in the experiment on Fibro cell line; 1.72% with A549 cancer cell line [1]. Besides, the inhibition at 10 µM in the experiment with Fibro cell line was determined as 0.85%.

On to `CNC(=O)c1cc(Oc2ccc(NC(=O)Nc3ccc(Cl)c(C(F)(F)F)c3)cc2)ccn1` [Sorafenib, reference compound], for which, in the experiment with Fibro cell line, the inhibition at 10 µM was found to be 10.7% and the inhibition at 100 µM is 26.3%.

In the case of `O=C(CN1CCN(c2ccc([N+](=O)[O-])cc2)CC1)Nc1nc2ccccc2s1` [OMS11, N-(1,3-benzothiazol-2-yl)-2-[4-(4-nitrophenyl)piperazin-1-yl]acetamide], the zone of inhibition at 100 µg/mL in the experiment on Escherichia coli and in the experiment on Staphylococcus aureus was 0 mm each time. Further, the inhibition at 100 µM at PI3Kγ enzyme (setting [3]) is 3%; on PI3Kγ enzyme (setting [4]), 6%; on PI3Kγ enzyme (setting [5]), 0%; in the experiment on Fibro cell line, 19.2%; in the experiment on A549 cancer cell line [1], 22%. Moreover, the inhibition at 10 µM in the experiment with Fibro cell line worked out at 21.3%.

As for `O=C(CN1CCOCC1)Nc1nc2ccccc2s1` [OMS9, N-(1,3-benzothiazol-2-yl)-2-(morpholin-4-yl)acetamide], the zone of inhibition at 100 µg/mL in the experiment on Escherichia coli and in the experiment with Staphylococcus aureus was 0 mm each time. Also, the inhibition at 100 µM at PI3Kγ enzyme (setting [3]) was 2%; on PI3Kγ enzyme (setting [4]) it was 0%; at PI3Kγ enzyme (setting [5]) it was 3%; in the experiment on Fibro cell line, 3.11%; in the experiment on A549 cancer cell line [1], 17.2%. In addition, the inhibition at 10 µM in the experiment with Fibro cell line came to 11.8%.

With “N-(benzo[d]thiazol-2-yl)-2-(4-(2-oxo-2-(piperazin-1-yl)ethyl)piperazin-1-yl)acetamide [OMS15]”, the “zone of inhibition (diameter of inhibition)” value with Escherichia coli (disc diffusion, 100 μg/mL, E. coli) is given as 0 mm. Also, on PI3Kγ enzyme (100 μM), the “% of inhibition against PI3Kγ enzyme, point 1” value turned out to be 0% and the “% of inhibition against PI3Kγ enzyme, point 2” value came to 0%. Further, the “% of inhibition (mean) against PI3Kγ enzyme” value at PI3Kγ enzyme (100 μM, mean of 2 trials) worked out at 0%. Further, the %inhibition (as a rule, the share of the control response that was lost under treatment) at 10 μM with Fibro cell line (Fibro cell line (normal), 10 μM) is listed as 34.8%. In addition, in the experiment on Fibro cell line (Fibro cell line (normal), 100 μM), the “%inhibition at 100 μM” value came to 70%. The “experimental % of inhibition on MCF-7 cancer cell line” value with MCF-7 cancer cell line (100 μM, 72 h, MTT) was “–23.63%”. The “zone of inhibition (diameter of inhibition)” value with Staphylococcus aureus (disc diffusion, 100 μg/mL, S. aureus) stood at 0 mm. Moreover, in the experiment on A549 cancer cell line [1] (100 μM, 72 h, MTT), the “experimental % of inhibition on A549 cancer cell line” value is 56.69%.

In the case of `O=C(CNc1ccc(F)cc1)Nc1nc2ccccc2s1` [OMS3, N-(1,3-benzothiazol-2-yl)-2-(4-fluoroanilino)acetamide], the zone of inhibition at 100 µg/mL in the experiment with Escherichia coli came to 0 mm; in the experiment with Staphylococcus aureus, 15 mm. For the same compound, the inhibition at 100 µM was determined as 24% on PI3Kγ enzyme (setting [3]); 20% at PI3Kγ enzyme (setting [4]); 28% at PI3Kγ enzyme (setting [5]); 63.8% in the experiment with Fibro cell line; 2.8% in the experiment with A549 cancer cell line [1]. Moreover, the inhibition at 10 µM in the experiment on Fibro cell line worked out at 10.3%.

Regarding `N=C(N)NS(=O)(=O)c1ccc(NCC(=O)Nc2nc3ccccc3s2)cc1` [OMS7, N-(1,3-benzothiazol-2-yl)-2-[4-(carbamimidoylsulfamoyl)anilino]acetamide], the zone of inhibition at 100 µg/mL in the experiment on Escherichia coli and in the experiment with Staphylococcus aureus was 0 mm in each case. The inhibition at 100 µM on PI3Kγ enzyme (setting [3]) was 25%; at PI3Kγ enzyme (setting [4]) it was 29%; on PI3Kγ enzyme (setting [5]), 22%; in the experiment on Fibro cell line, 16.4%; with A549 cancer cell line [1], -3.59%. In addition, in the experiment with Fibro cell line, the inhibition at 10 µM came to 1.88%.

As for `NS(=O)(=O)c1ccc(NCC(=O)Nc2nc3ccccc3s2)cc1` [OMS6, N-(1,3-benzothiazol-2-yl)-2-(4-sulfamoylanilino)acetamide], the zone of inhibition at 100 µg/mL with Escherichia coli and in the experiment with Staphylococcus aureus was 0 mm each time. Also, the inhibition at 100 µM on PI3Kγ enzyme (setting [3]) stood at 13%; at PI3Kγ enzyme (setting [4]) it was 3%; on PI3Kγ enzyme (setting [5]), 22%; in the experiment on Fibro cell line it was 62.7%; in the experiment with A549 cancer cell line [1], 39.6%. In addition, the inhibition at 10 µM in the experiment on Fibro cell line was found to be 1.52%.

`O=C(CN1CCN(c2ccccc2O)CC1)Nc1nc2ccccc2s1` [OMS12, N-(1,3-benzothiazol-2-yl)-2-[4-(2-hydroxyphenyl)piperazin-1-yl]acetamide]: the zone of inhibition at 100 µg/mL in the experiment on Escherichia coli is 0 mm; in the experiment on Staphylococcus aureus, 20 mm. The inhibition at 100 µM stood at 16% at PI3Kγ enzyme (setting [3]); 28% at PI3Kγ enzyme (setting [4]); 4% on PI3Kγ enzyme (setting [5]); 22.2% in the experiment on Fibro cell line; 48.5% in the experiment with A549 cancer cell line [1]. In the experiment on Fibro cell line, the inhibition at 10 µM is 24.3%.

As for `COc1cccc2c1C(=O)c1c(O)c3c(c(O)c1C2=O)C[C@@](O)(C(=O)CO)C[C@@H]3O[C@H]1C[C@H](N)[C@H](O)[C@H](C)O1` [Doxorubicin, reference compound], in the experiment with A549 cancer cell line [2] (read-out: reported IC50 against A549), the IC50 was 0.071 µM. Moreover, in the experiment with A549 cancer cell line [1], the IC50 is 16.6 µM and the inhibition at 100 µM is 82.2%.

As for `O=C(CNc1ccc(S(=O)(=O)Nc2ccccn2)cc1)Nc1nc2ccccc2s1` [OMS8, N-(1,3-benzothiazol-2-yl)-2-{4-[(pyridine-2-yl)sulfamoyl]anilino}acetamide], the zone of inhibition at 100 µg/mL in the experiment with Escherichia coli and in the experiment with Staphylococcus aureus was 0 mm each time. The inhibition at 100 µM at PI3Kγ enzyme (setting [3]) was determined as 0%; on PI3Kγ enzyme (setting [4]), 0%; at PI3Kγ enzyme (setting [5]), 0%; with Fibro cell line it was 43.3%; in the experiment on A549 cancer cell line [1] it was 11.2%. Besides, the inhibition at 10 µM in the experiment on Fibro cell line is 8.62%.

Regarding `CC1(C)S[C@@H]2[C@H](NC(=O)[C@H](N)c3ccc(O)cc3)C(=O)N2[C@H]1C(=O)O` [Amoxicillin, reference compound], the zone of inhibition at 100 µg/mL with Staphylococcus aureus was 22 mm.

`O=C(CN1CCN(c2ccccn2)CC1)Nc1nc2ccccc2s1` [OMS13, N-(1,3-benzothiazol-2-yl)-2-[4-(pyridin-2-yl)piperazin-1-yl]acetamide]: the zone of inhibition at 100 µg/mL with Escherichia coli and with Staphylococcus aureus was 0 mm throughout. Further, the inhibition at 100 µM was 3% on PI3Kγ enzyme (setting [3]); -2% on PI3Kγ enzyme (setting [4]); 8% at PI3Kγ enzyme (setting [5]); 13.8% in the experiment with Fibro cell line; 26.9% in the experiment with A549 cancer cell line [1]. For the same compound, the inhibition at 10 µM with Fibro cell line is 21.1%.
